# Measurements published in ChEMBL document CHEMBL1124210, “Synthesis and biological activity of some transition-state inhibitors of human renin” (J Med Chem, 1988).
# *1 amine or outer side, *2 acyl side, *3 side chain or, on linkers, in order; H or OH if unused. Where a SMILES comes first, the peptide text is derived from it. [ ]: non-standard residue; d: D form. The star is where a group is joined. ξ: configuration not given here. LeuΨ(ξCHOHCH2)Val = CC(C)C[C@H](N[*:1])C(O)C[C@H](C(=O)[*:2])C(C)C; Boc = CC(C)(C)OC(=O)*; Piv = CC(C)(C)C(=O)*
# How the values were obtained:
# Renin = target: T1, Renin (Homo sapiens, UniProt P00797); experiment: In vitro inhibition of purified Human kidney renin (250 pg/mL) incubated with angiotensinogen at pH 7.2
# T1 sequence (P00797 whole entry): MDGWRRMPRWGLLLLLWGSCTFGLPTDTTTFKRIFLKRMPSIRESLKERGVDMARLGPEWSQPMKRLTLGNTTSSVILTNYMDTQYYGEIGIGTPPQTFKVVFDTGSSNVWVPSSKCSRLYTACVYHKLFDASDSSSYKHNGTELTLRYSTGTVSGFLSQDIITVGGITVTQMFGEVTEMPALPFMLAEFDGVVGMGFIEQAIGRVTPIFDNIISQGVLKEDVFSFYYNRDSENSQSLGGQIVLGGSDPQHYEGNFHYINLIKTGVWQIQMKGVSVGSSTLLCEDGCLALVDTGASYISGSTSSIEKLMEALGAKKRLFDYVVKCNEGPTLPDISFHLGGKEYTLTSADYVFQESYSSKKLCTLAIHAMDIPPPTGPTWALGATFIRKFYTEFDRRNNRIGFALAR
# How it was run: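 Purified human kidney renin at 250 pg/mL, incubated at 37 °C with human angiotensinogen at pH 7.2.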
# Monkey [1] = experiment: Reduction of blood pressure measured 120 min after administration of compound(dose 10 mg/kg, po); format: functional
# How it was run: (§1)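 Salt-depleted marmosets given a single intravenous or oral dose. Blood pressure change recorded in mmHg at 30, 60 and 120 min after dosing.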
# Monkey [2] = experiment: Reduction of blood pressure measured 120 min after administration of compound(dose 1 mg/kg, p.o.); format: functional; details: route oral; how it was run: as §1
# Cathepsin D = target: T2, Cathepsin D (Bos taurus, UniProt P80209); experiment: In vitro inhibition of bovine cathepsin D
# T2 sequence (P80209 whole entry): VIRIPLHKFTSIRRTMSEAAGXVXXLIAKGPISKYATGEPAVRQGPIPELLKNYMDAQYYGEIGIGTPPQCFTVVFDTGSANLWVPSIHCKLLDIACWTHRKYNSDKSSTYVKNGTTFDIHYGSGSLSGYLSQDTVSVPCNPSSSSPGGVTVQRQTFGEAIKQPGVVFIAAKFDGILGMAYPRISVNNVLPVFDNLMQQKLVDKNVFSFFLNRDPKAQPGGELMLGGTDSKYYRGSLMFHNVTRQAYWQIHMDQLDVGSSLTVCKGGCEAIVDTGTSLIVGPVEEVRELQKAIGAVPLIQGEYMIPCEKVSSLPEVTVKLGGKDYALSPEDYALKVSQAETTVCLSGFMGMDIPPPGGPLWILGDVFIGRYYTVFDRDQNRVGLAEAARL
# Monkey [3] = experiment: Reduction of blood pressure measured 60 min after administration of compound(dose 1 mg/kg, iv); format: functional; how it was run: as §1
# Monkey [4] = experiment: Reduction of blood pressure measured 30 min after administration of compound(dose 1 mg/kg, p.o.); format: functional; details: route oral; how it was run: as §1
# Monkey [5] = experiment: Reduction of blood pressure measured 120 min after administration of compound(dose 1 mg/kg, iv); format: functional; how it was run: as §1
# Monkey [6] = experiment: Reduction of blood pressure measured 30 min after administration of compound(dose 10mg/kg, po); format: functional; how it was run: as §1
# Monkey [7] = experiment: Reduction of blood pressure measured 60 min after administration of compound(dose 0.1 mg/kg, iv); format: functional; how it was run: as §1
# Monkey [8] = experiment: Reduction of blood pressure measured 30 min after administration of compound(dose 0.1 mg/kg, iv); format: functional; how it was run: as §1
# Monkey [9] = experiment: Reduction of blood pressure measured 120 min after administration of compound(dose 0.1 mg/kg, iv); format: functional; how it was run: as §1
# Monkey [10] = experiment: Reduction of blood pressure measured 60 min after administration of compound(dose 10mg/kg, po); format: functional; how it was run: as §1
# Monkey [11] = experiment: Reduction of blood pressure measured 30 min after administration of compound(dose 3mg/kg, po); format: functional; how it was run: as §1
# Monkey [12] = experiment: Reduction of blood pressure measured 30 min after administration of compound(dose 1 mg/kg, iv); format: functional; how it was run: as §1
# Monkey [13] = experiment: Reduction of blood pressure measured 120 min after administration of compound(dose 3 mg/kg, po); format: functional; how it was run: as §1
# Monkey [14] = experiment: Reduction of blood pressure measured 60 min after administration of compound(dose 3 mg/kg, po); format: functional; how it was run: as §1
# Monkey [15] = experiment: Reduction of blood pressure measured 60 min after administration of compound(dose 1 mg/kg, p.o.); format: functional; details: route oral; how it was run: as §1
structure (smiles),measurement,setting,value
CCCCNC(=O)[C@@H](CC(O)[C@H](CC1CCCCC1)NC(=O)[C@H](Cc1cnc[nH]1)NC(=O)C(Cc1ccccc1)CP(=O)(OCC)OCC)C(C)C (stereo not given in full),IC50,Renin,4 nM
CCCCNC(=O)[C@@H](CC(O)[C@H](CC1CCCCC1)NC(=O)[C@H](Cc1c[nH]cn1)NC(=O)C(CC(=O)C(C)(C)C)Cc1ccccc1)C(C)C (stereo not given in full),IC50,Renin,6 nM
CCCCNC(=O)[C@@H](CC(O)[C@H](CC(C)C)NC(=O)[C@H](Cc1cnc[nH]1)NC(=O)C(C)(OC(=O)C(C)(C)C)c1ccccc1)C(C)C (stereo not given in full),IC50,Renin,20 nM
CCCCNC(=O)[C@@H](CC(O)[C@H](CC1CCCCC1)NC(=O)[C@H](Cc1c[nH]cn1)NC(=O)[C@H](Cc1ccccc1)C[S+]([O-])C(C)(C)C)C(C)C (stereo not given in full),IC50,Renin,2 nM
CCCCNC(=O)[C@@H](CC(O)[C@H](CC1CCCCC1)NC(=O)[C@H](Cc1cnc[nH]1)NC(=O)[C@@H](CSC(C)(C)C)Cc1ccccc1)C(C)C (stereo not given in full),IC50,Renin,4 nM
CC[C@H](C)[C@H](NC(=O)[C@@H](CC(O)[C@H](CC(C)C)NC(=O)[C@H](Cc1cnc[nH]1)NC(=O)C(C)(OC(=O)C(C)(C)C)c1ccccc1)C(C)C)C(=O)N[C@@H](Cc1cnc[nH]1)C(N)=O (stereo not given in full),IC50,Renin,20 nM
CCCCNC(=O)[C@@H](CC(O)[C@H](CC1CCCCC1)NC(=O)[C@H](Cc1c[nH]cn1)NC(=O)C(C)(OC(=O)C(C)(C)C)c1ccccc1)C(C)C (stereo not given in full),IC50,Renin,7 nM
CC[C@H](C)[C@H](NC(=O)[C@@H](CC(O)[C@H](CC(C)C)NC(=O)[C@H](Cc1cnc[nH]1)NC(=O)[C@H](Cc1ccccc1)NC(=O)OC(C)(C)C)C(C)C)C(=O)N[C@@H](Cc1cnc[nH]1)C(N)=O (stereo not given in full) (Boc-FH[LeuΨ(ξCHOHCH2)Val]IH-NH2),IC50,Renin,15 nM
CC[C@H](C)[C@H](NC(=O)[C@@H](CC(O)[C@H](CC(C)C)NC(=O)[C@H](Cc1c[nH]cn1)NC(=O)[C@H](Cc1ccccc1)NC(=O)C(C)(C)C)C(C)C)C(=O)N[C@@H](Cc1c[nH]cn1)C(N)=O (stereo not given in full) (Piv-FH[LeuΨ(ξCHOHCH2)Val]IH-NH2),IC50,Renin,20 nM
CCCCNC(=O)[C@@H](CC(O)[C@H](CC1CCCCC1)NC(=O)[C@H](Cc1c[nH]cn1)NC(=O)C(Cc1ccccc1)CS(=O)(=O)C(C)(C)C)C(C)C (stereo in doubt; 8i),Delta blood pressure,Monkey [1],-23 mmHg
same,Delta blood pressure,Monkey [2],-6 mmHg
same,IC50,Cathepsin D,3200 nM
same,Delta blood pressure,Monkey [3],-13 mmHg
same,Delta blood pressure,Monkey [4],0 mmHg
same,Delta blood pressure,Monkey [5],-12 mmHg
same,Delta blood pressure,Monkey [6],-18 mmHg
same,Delta blood pressure,Monkey [7],-5 mmHg
same,Delta blood pressure,Monkey [8],-13 mmHg
same,Delta blood pressure,Monkey [9],-1 mmHg
same,Delta blood pressure,Monkey [10],-23 mmHg
same,Delta blood pressure,Monkey [11],-6 mmHg
same,Delta blood pressure,Monkey [12],-17 mmHg
same,Delta blood pressure,Monkey [13],-8 mmHg
same,Delta blood pressure,Monkey [14],-10 mmHg
same,Delta blood pressure,Monkey [15],-5 mmHg
